In ChEMBL document CHEMBL2434891, “Design, synthesis, and in vitro cancer cell growth inhibition evaluation and antimalarial testing of trioxanes installed in cyclic 2-enoate substructures” (Eur J Med Chem, 2013):

Legend:
PC-3 = test: Cytotoxicity against human PC3 cells after 72 hrs by SRB assay; assay type: functional; settings: PC-3, 72 h
OVCAR-5 = test: Cytotoxicity against human OVCAR5 cells after 72 hrs by SRB assay; assay type: functional; settings: OVCAR-5, 72 h
[1] = Cytotoxicity against human BSY1 cells after 72 hrs by SRB assay; assay type: functional; settings: BSY-1, 72 h
DU-145 = test: Cytotoxicity against human DU145 cells after 72 hrs by SRB assay; assay type: functional; settings: DU-145, 72 h
SF-539 = test: Cytotoxicity against human SF539 cells after 72 hrs by SRB assay; assay type: functional; settings: SF-539, 72 h
KM12 = test: Cytotoxicity against human KM12 cells after 72 hrs by SRB assay; assay type: functional; settings: KM12, 72 h
DMS-114 = test: Cytotoxicity against human DMS114 cells after 72 hrs by SRB assay; assay type: functional; settings: DMS-114, 72 h
NCI-H522 = test: Cytotoxicity against human NCI-H522 cells after 72 hrs by SRB assay; assay type: functional; settings: NCI-H522, 72 h
SNB-78 = test: Cytotoxicity against human SNB78 cells after 72 hrs by SRB assay; assay type: functional; settings: SNB-78, 72 h
MKN-45 = test: Cytotoxicity against human MKN45 cells after 72 hrs by SRB assay; assay type: functional; settings: MKN-45, 72 h
LOX IMVI = test: Cytotoxicity against human LOXIMVI cells after 72 hrs by SRB assay; assay type: functional
[2] = Cytotoxicity against human HBC5 cells after 72 hrs by SRB assay; assay type: functional; settings: HBC5, 72 h
ACHN = test: Cytotoxicity against human ACHN cells after 72 hrs by SRB assay; assay type: functional
HCT-116 = test: Cytotoxicity against human HCT116 cells after 72 hrs by SRB assay; assay type: functional, cell-based; settings: HCT-116, 72 h
Method in brief: (§1)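 Adherent cells grown at 37 °C and 5% CO2. Seeded at 1×10^4/well 24 h before dosing, then 72 h at 10–0.01 µg/mL final. Fixed with cold 50% TCA, stained with 0.4% SRB, dye extracted in 10 mM Tris, read at 540 nm.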

MKN-7 = test: Cytotoxicity against human MKN7 cells after 72 hrs by SRB assay; assay type: functional; settings: MKN-7, 72 h
SF-295 = test: Cytotoxicity against human SF295 cells after 72 hrs by SRB assay; assay type: functional; settings: SF-295, 72 h
SF-268 = test: Cytotoxicity against human SF268 cells after 72 hrs by SRB assay; assay type: functional; settings: SF-268, 72 h
[3] = Cytotoxicity against human HBC4 cells after 72 hrs by SRB assay; assay type: functional; settings: HBC4, 72 h
[4] = Cytotoxicity against human MKN1 cells after 72 hrs by SRB assay; assay type: functional; settings: MKN-1, 72 h
MV4-11 = test: Antiproliferative activity against human MV4-11 cells after 72 hrs by MTT assay; assay type: functional, cell-based; settings: MV4-11, 72 h
MKN-74 = test: Cytotoxicity against human MKN74 cells after 72 hrs by SRB assay; assay type: functional; settings: MKN-74, 72 h
OVCAR-8 = test: Cytotoxicity against human OVCAR8 cells after 72 hrs by SRB assay; assay type: functional; settings: OVCAR-8, 72 h
A549 = test: Cytotoxicity against human A549 cells after 72 hrs by SRB assay; assay type: functional, cell-based; settings: A549, 72 h; method in brief: as §1
OVCAR-3 = test: Cytotoxicity against human OVCAR3 cells after 72 hrs by SRB assay; assay type: functional; settings: OVCAR-3, 72 h
HT-29 = test: Cytotoxicity against human HT-29 cells after 72 hrs by SRB assay; assay type: functional; settings: HT-29, 72 h
[5] = Cytotoxicity against human RXF631L cells after 72 hrs by SRB assay; assay type: functional; settings: RXF 631, 72 h
NCI-H460 = test: Cytotoxicity against human NCI-H460 cells after 72 hrs by SRB assay; assay type: functional; settings: NCI-H460, 72 h
NCI-H23 = test: Cytotoxicity against human NCI-H23 cells after 72 hrs by SRB assay; assay type: functional; settings: NCI-H23, 72 h
[6] = read-out: LC50 (the source's name)

## COc1ccc(C2O[C@]34CC(c5cccc(OC)c5)OC(=O)C3=C[C@@]2(C)OO4)cc1 (some centres not stated)
PC-3
  TGI: 27 µM
PC-3; read-out: GI50
  GI50: 13 µM
PC-3; [6]
  CC50: 56 µM
OVCAR-5
  TGI: 7.4 µM
OVCAR-5; read-out: GI50
  GI50: 2.8 µM
OVCAR-5; [6]
  CC50: 27 µM
[1]
  TGI: 17 µM
[1]; read-out: GI50
  GI50: 5 µM
[1]; [6]
  CC50: 46 µM
DU-145
  TGI: 31 µM
DU-145; read-out: GI50
  GI50: 16 µM
DU-145; [6]
  CC50: 57 µM
SF-539
  TGI: 5.4 µM
SF-539; read-out: GI50
  GI50: 2.8 µM
SF-539; [6]
  CC50: 14 µM
KM12
  TGI: 39 µM
KM12; read-out: GI50
  GI50: 18 µM
KM12; [6]
  CC50: 85 µM
DMS-114
  TGI: 20 µM
DMS-114; read-out: GI50
  GI50: 4.4 µM
DMS-114; [6]
  CC50: 95 µM
NCI-H522
  TGI: 5 µM
NCI-H522; read-out: GI50
  GI50: 2 µM
NCI-H522; [6]
  CC50: 22 µM
SNB-78
  TGI: 34 µM
SNB-78; read-out: GI50
  GI50: 13 µM
SNB-78; [6]
  CC50: 90 µM
MKN-45
  TGI: 30 µM
MKN-45; read-out: GI50
  GI50: 16 µM
MKN-45; [6]
  CC50: 57 µM
LOX IMVI
  TGI: 9 µM
LOX IMVI; read-out: GI50
  GI50: 1 µM
LOX IMVI; [6]
  CC50: 7.5 µM
[2]
  TGI: 4.1 µM
[2]; read-out: GI50
  GI50: 1.9 µM
[2]; [6]
  CC50: 8.8 µM
ACHN
  TGI: 29 µM
ACHN; read-out: GI50
  GI50: 15 µM
ACHN; [6]
  CC50: 56 µM
HCT-116
  TGI: 13 µM
HCT-116; read-out: GI50
  GI50: 3.4 µM
HCT-116; [6]
  CC50: 70 µM
MKN-7
  TGI: 14 µM
MKN-7; read-out: GI50
  GI50: 3.4 µM
MKN-7; [6]
  CC50: 90 µM
SF-295
  TGI: 33 µM
SF-295; read-out: GI50
  GI50: 18 µM
SF-295; [6]
  CC50: 60 µM
SF-268
  TGI: 36 µM
SF-268; read-out: GI50
  GI50: 14 µM
SF-268; [6]
  CC50: 92 µM
[3]
  TGI: 13 µM
[3]; read-out: GI50
  GI50: 3.7 µM
[3]; [6]
  CC50: 38 µM
[4]
  TGI: 4.4 µM
[4]; read-out: GI50
  GI50: 2.1 µM
[4]; [6]
  CC50: 9.1 µM
MV4-11
  IC50: 4.68 µM
MKN-74
  TGI: 37 µM
MKN-74; read-out: GI50
  GI50: 14 µM
MKN-74; [6]
  CC50: 96 µM
OVCAR-8
  TGI: 38 µM
OVCAR-8; read-out: GI50
  GI50: 9.4 µM
OVCAR-8; [6]
  CC50: 100 µM
A549
  TGI: 37 µM
A549; read-out: GI50
  GI50: 18 µM
A549; [6]
  CC50: 72 µM
OVCAR-3
  TGI: 5.1 µM
OVCAR-3; read-out: GI50
  GI50: 2.4 µM
OVCAR-3; [6]
  CC50: 13 µM
HT-29
  TGI: 27 µM
HT-29; read-out: GI50
  GI50: 5.2 µM
HT-29; [6]
  CC50: 100 µM
[5]
  TGI: 31 µM
[5]; read-out: GI50
  GI50: 17 µM
[5]; [6]
  CC50: 59 µM
NCI-H460
  TGI: 41 µM
NCI-H460; read-out: GI50
  GI50: 20 µM
NCI-H460; [6]
  CC50: 82 µM
NCI-H23
  TGI: 36 µM
NCI-H23; read-out: GI50
  GI50: 17 µM
NCI-H23; [6]
  CC50: 79 µM
